Experimental data taken from ChEMBL document CHEMBL4261600 (Eur J Med Chem, 2018).

Tests used:
[1] = Cmax in Sprague-Dawley rat at 3 mg/kg, iv by LC-MS/MS analysis; assay type: ADME, organism-based; parameters: dose 3 mg/kg, route intravenous; conditions: in vivo
[2] = target: Mast/stem cell growth factor receptor Kit (Homo sapiens) (UniProt P10721); assay: Binding affinity to wild-type human partial length KIT (I571 to D952 residues) expressed in bacterial expression system assessed as remaining unbound target protein level at 1000 nM by Kinomescan method relative to control
Sequence of Mast/stem cell growth factor receptor Kit (Homo sapiens) (P10721 whole entry, the tested form may be a part): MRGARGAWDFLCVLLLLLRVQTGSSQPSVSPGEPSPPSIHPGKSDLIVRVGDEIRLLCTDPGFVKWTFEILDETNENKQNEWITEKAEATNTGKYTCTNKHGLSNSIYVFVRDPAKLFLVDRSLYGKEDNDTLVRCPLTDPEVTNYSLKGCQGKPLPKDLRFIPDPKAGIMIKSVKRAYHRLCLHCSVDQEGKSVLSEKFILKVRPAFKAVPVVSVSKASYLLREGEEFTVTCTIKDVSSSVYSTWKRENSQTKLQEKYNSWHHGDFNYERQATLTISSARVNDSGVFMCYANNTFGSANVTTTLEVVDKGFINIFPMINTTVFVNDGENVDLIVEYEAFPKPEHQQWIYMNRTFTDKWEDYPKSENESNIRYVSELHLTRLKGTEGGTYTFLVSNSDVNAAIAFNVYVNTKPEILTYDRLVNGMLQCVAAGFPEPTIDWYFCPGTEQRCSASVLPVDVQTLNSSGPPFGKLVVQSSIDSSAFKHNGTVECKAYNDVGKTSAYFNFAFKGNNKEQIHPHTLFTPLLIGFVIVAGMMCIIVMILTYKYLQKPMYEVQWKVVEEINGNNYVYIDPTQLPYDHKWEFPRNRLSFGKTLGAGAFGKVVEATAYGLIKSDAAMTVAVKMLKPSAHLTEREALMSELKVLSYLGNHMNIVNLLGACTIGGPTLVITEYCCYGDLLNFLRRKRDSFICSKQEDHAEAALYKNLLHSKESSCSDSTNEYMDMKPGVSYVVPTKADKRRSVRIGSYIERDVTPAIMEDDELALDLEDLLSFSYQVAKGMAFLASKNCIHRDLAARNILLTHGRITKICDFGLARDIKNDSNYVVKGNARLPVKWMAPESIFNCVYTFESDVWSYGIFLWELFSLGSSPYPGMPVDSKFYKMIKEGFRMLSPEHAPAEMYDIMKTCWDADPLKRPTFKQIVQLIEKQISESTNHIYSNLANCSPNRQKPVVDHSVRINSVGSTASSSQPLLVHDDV

Homo sapiens = species on record: Homo sapiens; assay: Selectivity ratio of IC50 for recombinant GST-tagged human full length CDK14/cyclin Y (2 to end residues) to IC50 for recombinant full length His-tagged human CDK9/CyclinT1
[3] = target: Cyclin-dependent kinase 4/cyclin D1 (Homo sapiens) (UniProt P11802+P24385); assay: Binding affinity to wild-type human full length CDK4/cyclinD1 (M1 to E303 residues) expressed in mammalian expression system assessed as remaining unbound target protein level at 1000 nM by Kinomescan method relative to control
Method in brief: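 KINOMEscan competitive binding profile at 1 μM inhibitor. Remaining target binding reported as percent of DMSO control.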

[4] = target: Wee1-like protein kinase 2 (Homo sapiens) (UniProt P0C1S8); assay: Binding affinity to wild-type human partial length WEE2 (M204 to K492 residues) expressed in bacterial expression system assessed as remaining unbound target protein level at 1000 nM by Kinomescan method relative to control
[5] = tested on: Epidermal growth factor receptor (Homo sapiens), P00533 [L858R,T790M]; assay: Binding affinity to human partial length EGFR L858R/T790M double mutant (R669 to V1011 residues) expressed in mammalian expression system assessed as remaining unbound target protein level at 1000 nM by Kinomescan method relative to control
Method in brief: (§1)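 KINOMEscan competition-binding profiling across the panel of 468 kinases and mutants, with inhibitor tested at 1 μM. Binding is expressed as percent of control, with DMSO as the reference control.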

[6] = target: Serine/threonine-protein kinase RIO3 (Homo sapiens) (UniProt O14730); assay: Binding affinity to wild-type human full length RIOK3 (M1 to E519 residues) expressed in bacterial expression system assessed as remaining unbound target protein level at 1000 nM by Kinomescan method relative to control
Method in brief: (§2)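 KINOMEscan competition binding profile across a panel of 468 kinases and mutants, with the inhibitor tested at a single concentration of 1 μM. Binding is reported as percent of control, meaning signal relative to a DMSO control.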

[7] = target: Calcium/calmodulin-dependent protein kinase type IV (Homo sapiens) (UniProt Q16566); assay: Binding affinity to wild-type human partial length CAMK4 (A22 to A322 residues) expressed in bacterial expression system assessed as remaining unbound target protein level at 1000 nM by Kinomescan method relative to control
Method in brief: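 Profiled in a KINOMEscan binding panel with the inhibitor at a single concentration of 1 μM. Binding to each kinase was read out as percent of control, relative to a DMSO control. Strong binders were defined as those with a percent control value below 1.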

[8] = target: Receptor-type tyrosine-protein kinase FLT3 (Homo sapiens) (UniProt P36888); assay: Binding affinity to wild-type human partial length FLT3 (V592 to Y969 residues) expressed in bacterial expression system assessed as remaining unbound target protein level at 1000 nM by Kinomescan method relative to control
Sequence of Receptor-type tyrosine-protein kinase FLT3 (Homo sapiens) (P36888 whole entry, the tested form may be a part): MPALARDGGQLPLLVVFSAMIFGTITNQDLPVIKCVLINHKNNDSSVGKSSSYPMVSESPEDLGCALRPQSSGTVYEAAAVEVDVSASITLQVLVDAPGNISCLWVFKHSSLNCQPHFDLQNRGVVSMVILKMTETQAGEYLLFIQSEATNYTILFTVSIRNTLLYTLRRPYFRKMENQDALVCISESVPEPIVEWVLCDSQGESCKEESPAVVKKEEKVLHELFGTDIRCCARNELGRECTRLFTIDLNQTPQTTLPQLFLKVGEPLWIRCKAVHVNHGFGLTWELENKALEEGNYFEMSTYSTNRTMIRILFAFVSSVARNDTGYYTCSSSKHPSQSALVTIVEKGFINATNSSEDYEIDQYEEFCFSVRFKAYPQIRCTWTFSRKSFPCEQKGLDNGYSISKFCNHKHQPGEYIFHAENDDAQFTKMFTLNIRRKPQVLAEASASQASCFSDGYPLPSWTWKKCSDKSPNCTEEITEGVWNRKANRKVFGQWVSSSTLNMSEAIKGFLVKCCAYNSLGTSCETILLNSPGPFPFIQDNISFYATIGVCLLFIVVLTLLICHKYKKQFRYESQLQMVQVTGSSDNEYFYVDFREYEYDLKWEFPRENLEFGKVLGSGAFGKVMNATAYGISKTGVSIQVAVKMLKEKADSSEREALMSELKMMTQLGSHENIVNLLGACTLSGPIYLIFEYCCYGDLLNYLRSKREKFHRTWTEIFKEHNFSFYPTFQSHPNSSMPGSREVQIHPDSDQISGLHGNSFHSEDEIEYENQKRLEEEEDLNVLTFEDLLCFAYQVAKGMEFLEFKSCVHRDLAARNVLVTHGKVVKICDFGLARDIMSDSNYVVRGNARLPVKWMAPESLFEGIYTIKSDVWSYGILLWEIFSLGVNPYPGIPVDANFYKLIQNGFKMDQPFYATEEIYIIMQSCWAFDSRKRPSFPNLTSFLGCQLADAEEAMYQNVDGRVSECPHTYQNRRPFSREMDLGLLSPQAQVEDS

[9] = target: Dual specificity protein kinase CLK2 (Homo sapiens) (UniProt P49760); assay: Binding affinity to wild-type human partial length CLK2 (D144 to R498 residues) expressed in bacterial expression system assessed as remaining unbound target protein level at 1000 nM by Kinomescan method relative to control; method in brief: as §2
Sequence of Dual specificity protein kinase CLK2 (Homo sapiens) (P49760 whole entry, looked up, the tested form may be a part): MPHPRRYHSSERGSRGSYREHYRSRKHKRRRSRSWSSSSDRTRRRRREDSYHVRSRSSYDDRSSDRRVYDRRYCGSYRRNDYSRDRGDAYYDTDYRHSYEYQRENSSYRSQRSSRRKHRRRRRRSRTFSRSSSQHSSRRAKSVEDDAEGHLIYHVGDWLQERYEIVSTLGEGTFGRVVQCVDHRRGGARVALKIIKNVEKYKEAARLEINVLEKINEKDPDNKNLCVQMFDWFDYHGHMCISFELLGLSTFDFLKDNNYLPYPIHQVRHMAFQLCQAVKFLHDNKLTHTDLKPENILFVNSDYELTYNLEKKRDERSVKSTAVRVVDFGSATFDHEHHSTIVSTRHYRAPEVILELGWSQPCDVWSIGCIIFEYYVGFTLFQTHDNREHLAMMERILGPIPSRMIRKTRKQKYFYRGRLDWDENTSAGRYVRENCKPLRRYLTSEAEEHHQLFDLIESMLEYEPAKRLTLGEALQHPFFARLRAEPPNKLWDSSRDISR

[10] = Apparent volume of distribution in beagle dog at 2 mg/kg, iv by LC-MS/MS analysis; assay type: ADME, organism-based, Canis lupus familiaris; conditions: in vivo, read-out: Vz
Method in brief: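 Non-compartmental PK. Male SD rats 190-210 g, mice and beagle dogs acclimatized one week, fasted 12 h with water, split into iv and po groups (mice 48, rats 6, dogs 6). iv 3/3/2 mg/kg (mice/rats/dogs); po 10/20/10 mg/kg; vehicle DMSO in 5% glucose water. Blood at 2 or 5 to 720 min; plasma protein-precipitated with methanol, caffeine internal standard, LC-MS/MS.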

[11] = target: Myosin light chain kinase, smooth muscle (Homo sapiens) (UniProt Q15746); assay: Binding affinity to wild-type human full length MYLK (M854 to E1845 residues) expressed in mammalian expression system assessed as remaining unbound target protein level at 1000 nM by Kinomescan method relative to control; method in brief: as §2
[12] = target: Serine/threonine-protein kinase WNK4 (Homo sapiens) (UniProt Q96J92); assay: Binding affinity to wild-type human partial length WNK4 (A31 to D461 residues) expressed in mammalian expression system assessed as remaining unbound target protein level at 1000 nM by Kinomescan method relative to control
[13] = target: Casein kinase I isoform gamma-1 (Homo sapiens) (UniProt Q9HCP0); assay: Binding affinity to wild-type human partial length CSNK1G1 (T15 to S353 residues) expressed in bacterial expression system assessed as remaining unbound target protein level at 1000 nM by Kinomescan method relative to control; method in brief: as §2
[14] = tested on: Receptor-type tyrosine-protein kinase FLT3 (Homo sapiens), P36888 [UNDEFINED MUTATION]; assay: Binding affinity to human partial length FLT3 ITD mutant expressed in bacterial expression system assessed as remaining unbound target protein level at 1000 nM by Kinomescan method relative to control; method in brief: as §1
Sequence of Receptor-type tyrosine-protein kinase FLT3 (Homo sapiens), P36888 [UNDEFINED MUTATION] (P36888 whole entry, looked up, change not shown, the tested form may be a part): as the sequence (P36888 whole entry, the tested form may be a part) above

[15] = target: Non-receptor tyrosine-protein kinase TNK1 (Homo sapiens) (UniProt Q13470); assay: Binding affinity to wild-type human full length TNK1 (M1 to P661 residues) expressed in bacterial expression system assessed as remaining unbound target protein level at 1000 nM by Kinomescan method relative to control; method in brief: as §2
[16] = target: Homeodomain-interacting protein kinase 1 (Homo sapiens) (UniProt Q86Z02); assay: Binding affinity to wild-type human partial length HIPK1 (M146 to I555 residues) expressed in mammalian expression system assessed as remaining unbound target protein level at 1000 nM by Kinomescan method relative to control
[17] = target: Megakaryocyte-associated tyrosine-protein kinase (Homo sapiens) (UniProt P42679); assay: Binding affinity to wild-type human full length CTK (M43 to P508 residues) expressed in mammalian expression system assessed as remaining unbound target protein level at 1000 nM by Kinomescan method relative to control
Sequence of Megakaryocyte-associated tyrosine-protein kinase (Homo sapiens) (P42679 whole entry, the tested form may be a part): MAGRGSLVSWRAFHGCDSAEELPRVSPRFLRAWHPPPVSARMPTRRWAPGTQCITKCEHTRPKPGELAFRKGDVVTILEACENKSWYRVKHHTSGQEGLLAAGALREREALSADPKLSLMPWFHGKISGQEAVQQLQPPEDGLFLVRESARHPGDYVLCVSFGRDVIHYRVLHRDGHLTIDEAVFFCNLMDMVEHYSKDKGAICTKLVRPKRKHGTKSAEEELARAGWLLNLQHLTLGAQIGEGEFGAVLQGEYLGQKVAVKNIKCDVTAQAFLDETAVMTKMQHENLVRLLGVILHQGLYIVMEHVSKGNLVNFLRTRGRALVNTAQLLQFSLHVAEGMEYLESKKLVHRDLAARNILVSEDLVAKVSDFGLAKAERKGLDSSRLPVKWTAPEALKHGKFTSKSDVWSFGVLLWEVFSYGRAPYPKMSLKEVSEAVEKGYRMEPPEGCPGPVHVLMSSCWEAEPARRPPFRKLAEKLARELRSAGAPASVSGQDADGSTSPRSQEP
Method in brief: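 Single-point competition binding screen across a panel of 468 kinases and mutants, with the inhibitor at 1 μM. Binding is read out as percent of a DMSO control, and targets below 1 percent control were classed as strong binders.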

[18] = target: Mitogen-activated protein kinase kinase kinase 11 (Homo sapiens) (UniProt Q16584); assay: Binding affinity to wild-type human partial length MLK3 (I77 to W399 residues) expressed in bacterial expression system assessed as remaining unbound target protein level at 1000 nM by Kinomescan method relative to control
Sequence of Mitogen-activated protein kinase kinase kinase 11 (Homo sapiens) (Q16584 whole entry, looked up, the tested form may be a part): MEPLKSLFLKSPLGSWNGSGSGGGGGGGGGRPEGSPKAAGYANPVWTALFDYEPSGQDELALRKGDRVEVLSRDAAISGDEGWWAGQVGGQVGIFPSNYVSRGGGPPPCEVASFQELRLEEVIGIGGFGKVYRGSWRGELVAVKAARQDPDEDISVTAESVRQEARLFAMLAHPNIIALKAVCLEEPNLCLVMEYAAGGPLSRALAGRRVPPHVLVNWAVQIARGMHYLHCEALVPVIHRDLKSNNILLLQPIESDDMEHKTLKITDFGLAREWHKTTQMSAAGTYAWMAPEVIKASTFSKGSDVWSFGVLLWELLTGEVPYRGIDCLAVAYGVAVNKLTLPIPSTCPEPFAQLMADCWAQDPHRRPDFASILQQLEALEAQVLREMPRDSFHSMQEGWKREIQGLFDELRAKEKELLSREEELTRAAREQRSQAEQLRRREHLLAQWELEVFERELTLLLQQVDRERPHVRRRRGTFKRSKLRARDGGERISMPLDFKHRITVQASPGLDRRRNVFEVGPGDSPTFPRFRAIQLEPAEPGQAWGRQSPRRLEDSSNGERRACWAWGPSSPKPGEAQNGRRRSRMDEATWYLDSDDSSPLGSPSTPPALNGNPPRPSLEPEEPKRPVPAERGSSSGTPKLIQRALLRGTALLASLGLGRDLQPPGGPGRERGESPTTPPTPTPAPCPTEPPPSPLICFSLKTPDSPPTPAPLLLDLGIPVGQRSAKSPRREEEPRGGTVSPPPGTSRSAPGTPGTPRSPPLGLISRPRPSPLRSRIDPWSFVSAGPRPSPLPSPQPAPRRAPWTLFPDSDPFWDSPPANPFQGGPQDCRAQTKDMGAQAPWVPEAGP

[19] = target: Phosphatidylinositol 4-phosphate 5-kinase type-1 gamma (Homo sapiens) (UniProt O60331); assay: Binding affinity to wild-type human partial length PIP5K1C (M1 to T668 residues) expressed in mammalian expression system assessed as remaining unbound target protein level at 1000 nM by Kinomescan method relative to control

## COCCN[C@H]1CC[C@H](Nc2cc(-c3csc(NCC4(C#N)CCOCC4)n3)c(Cl)cn2)CC1
[1]
  Cmax: 1470 ng/mL
[2]
  Activity: 91%
Homo sapiens
  Ratio IC50: > 1000
[3]
  Activity: 69%
[4]
  Activity: 100%
[5]
  Activity: 100%
[6]
  Activity: 99%
[7]
  Activity: 100%
[8]
  Activity: 89%
[9]
  Activity: 38%
[10]
  Vd: 12.8 L/kg
[11]
  Activity: 71%
[12]
  Activity: 100%
[13]
  Activity: 93%
[14]
  Activity: 89%
[15]
  Activity: 56%
[16]
  Activity: 60%
[17]
  Activity: 96%
[18]
  Activity: 85%
[19]
  Activity: 100%
